# Activity calls are given as the source filed them. The rule behind the calls is not given here.
# Legend:
# Leishmania infantum [1] = experiment: Antileishmanial activity against Leishmania infantum promastigotes assessed as reduction in total thiol content at 75 uM treated for 1 hr by CMF diacetate probe based flow cytometry relative to control; type: functional; design: scale not given: the % may be the effect or the level left
# Summary of the method: (§1)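 Promastigotes grown in RPMI-1640 with 10% FCS and 25 mM HEPES pH 7.2 at 26 °C. Treatments were 75 µM for 1 h, 5 mM BSO for 72 h, or both combined; vehicle served as control. Some parasites were also H2O2-treated. Non-protein thiols read by flow cytometry as CMF diacetate green fluorescence in PI-excluding live parasites. Means of nine independent experiments with 99.0% confidence intervals.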
# [2] = Selectivity index, ratio of CC50 for human HepG2 cells to EC50 for Leishmania infantum MCAN/ES/89/IPZ229/1/89 axenic amastigotes; type: toxicity; details: read-out: Ratio CC50/EC50
# Trypanothione reductase [3] = biological target: T1, Trypanothione reductase (Leishmania infantum, UniProt A4HSF7); experiment: Inhibition of HIS-tagged recombinant Leishmania infantum TryR oxidoreductase activity expressed in Escherichia coli in the presence of NADPH by spectrophotometry based DTNB-coupled assay
# Summary of the method: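 HIS-tagged LiTryR was used in a DTNB-coupled assay at 26 °C. Buffer: 40 mM HEPES pH 7.5, 1 mM EDTA, 30 µM NADP+, 25 µM DTNB, 150 µM NADPH, 1.75% DMSO. Standard runs used 1 µM TS2 and 7 nM enzyme; cross-species runs used 50 µM TS2 and 0.5 nM enzyme. Started with NADPH + TS2; TNB read at 412 nm. Compounds were screened at 75 µM first. Three independent experiments.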
# Trypanothione reductase [4] = biological target: T1, Trypanothione reductase; experiment: Mixed non-competitive inhibition of Leishmania infantum TryR using TS2 as substrate assessed as inhibition constant of two-step induced-fit mechanism by plot analysis
# Summary of the method: (§2)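 Final assay: 40 mM HEPES pH 7.5, 1 mM EDTA, 300 µM NADPH, 60 µM NADP+, 150 µM DTNB, 3.1–100 µM TS2, 1.04% DMSO, 0.5 nM LiTryR, with serially diluted inhibitor. Enzyme was added last by automated dispenser to avoid preincubation. Progress curves were read at 412 nm at 26 °C; initial and steady-state velocities were fitted to kinetic models. Three independent experiments.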
# [5] = Cytotoxicity against human HepG2 cells assessed as reduction in cell proliferation treated for 24 hrs by crystal violet staining based analysis; type: toxicity
# Trypanothione reductase [6] = biological target: Trypanothione reductase (Trypanosoma cruzi, UniProt P28593); experiment: Inhibition of HIS-tagged recombinant Trypanosoma cruzi TryR oxidoreductase activity expressed in Escherichia coli in the presence of NADPH by spectrophotometry based DTNB-coupled assay
# Summary of the method: (§3)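 HIS-tagged TryR from each species was expressed in E. coli. Activity was read by DTNB-coupled assay at 26 °C in 40 mM HEPES pH 7.5, 1 mM EDTA, 30 µM NADP+, 25 µM DTNB, 150 µM NADPH, 1.75% DMSO. Conditions were 50 µM TS2 and 0.5 nM enzyme; reaction started with NADPH + TS2. TNB absorbance at 412 nm. Three independent experiments.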
# Leishmania infantum [7] = experiment: Antileishmanial activity against Leishmania infantum promastigotes assessed as reduction in non-protein thiol content at 75 uM incubated for 1 hrs by CMF diacetate probe based flow cytometry relative to control; type: functional; design: scale not given: the % may be the effect or the level left; summary of the method: as §1
# Trypanothione reductase [8] = biological target: T1, Trypanothione reductase; experiment: Mixed non-competitive inhibition of Leishmania infantum TryR using TS2 as substrate assessed as inhibition constant of first equilibrium by plot analysis; summary of the method: as §2
# [9] = biological target: Trypanothione reductase (Leishmania infantum) (UniProt A4HSF7); experiment: Time-dependent inhibition of Leishmania infantum TryR using TS2 as substrate assessed as decrease in final steady-state velocity at fixed TS2 concentration; summary of the method: as §2
# Leishmania infantum [10] = experiment: Antileishmanial activity against Leishmania infantum MCAN/ES/89/IPZ229/1/89 axenic amastigotes assessed as reduction in parasite viability treated for 24 hrs by PI staining based flow cytometry; type: functional, organism-based; details: MCAN/ES/89/IPZ229/1/89, 24 h
# Summary of the method: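 Axenic amastigotes were seeded from log-phase cultures at 10^5 parasites/mL in M199-based medium at pH 5.4. They were derived from promastigotes by 3 days at 37 °C. Compounds at 2.3–75 µM for 24 h at 37 °C. Viability read by propidium iodide flow cytometry. EC50 ± SE from three independent experiments, each in triplicate.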
# Trypanothione reductase [11] = biological target: Trypanothione reductase (Trypanosoma brucei brucei, UniProt P39051); experiment: Inhibition of HIS-tagged recombinant Trypanosoma brucei TryR oxidoreductase activity expressed in Escherichia coli in the presence of NADPH by spectrophotometry based DTNB-coupled assay; summary of the method: as §3
# Trypanothione reductase [12] = biological target: Trypanothione reductase (Trypanosoma congolense, UniProt P13110); experiment: Inhibition of HIS-tagged recombinant Trypanosoma congolense TryR oxidoreductase activity expressed in Escherichia coli in the presence of NADPH by spectrophotometry based DTNB-coupled assay; summary of the method: as §3
# [13] = biological target: Trypanothione reductase (Leishmania infantum) (UniProt A4HSF7); experiment: Time-dependent inhibition of Leishmania infantum TryR using TS2 as substrate assessed as decrease in initial velocity rate at fixed TS2 concentration; summary of the method: as §2
# [14] = Cytotoxicity against human HepG2 cells assessed as reduction in cell proliferation measured after 72 hrs by crystal violet staining based analysis; type: toxicity
# Leishmania infantum [15] = experiment: Antileishmanial activity against GFP-expressing Leishmania infantum intracellular amastigotes infected in human THP-1 derived macrophage cells assessed as reduction in parasite viability measured for 72 hrs by resazurin/alamar blue fluorometric assay; type: functional, organism-based
# Summary of the method: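 Human THP-1-derived macrophages infected with GFP-expressing L. infantum amastigotes; compounds at 2.3–75 µM, infected cells monitored for 72 h. EC50 ± SE from three independent experiments.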
# Trypanothione reductase [16] = biological target: T1, Trypanothione reductase; experiment: Disruption of HIS-FLAG-tagged recombinant Leishmania infantum TryR dimerization expressed in Escherichia coli Rossetta BL21 (DE3) cells incubated for 16 hrs by ELISA analysis
# Summary of the method: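 400 nM HIS-FLAG-tagged LiTryR (co-purified with HIS-tagged LiTryR as heterodimer) incubated with compound (3.1–75 μM) in 50 mM Tris pH 8.0, 300 mM NaCl, 16 h, 37 °C with vigorous shaking; centrifuged, supernatant captured on α-FLAG plates, detected with HRP-α-HIS antibody and o-phenylenediamine, A490. Signal normalized to DMSO; IC50 by nonlinear regression; triplicate, three independent experiments.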
# [17] = Selectivity index, ratio of CC50 for human HepG2 cells to EC50 for GFP-expressing Leishmania infantum intracellular amastigotes infected in human THP-1 derived macrophage cells; type: toxicity, cell-based; details: read-out: Ratio CC50/EC50
# [18] = biological target: Trypanothione reductase (Leishmania infantum) (UniProt A4HSF7); experiment: Mixed non-competitive inhibition of Leishmania infantum TryR using TS2 as substrate assessed as increase in apparent inhibition constant of initial EI complex by plot analysis; summary of the method: as §2
# Leishmania infantum [19] = experiment: Antileishmanial activity against H2O2-induced Leishmania infantum promastigotes assessed as reduction in non-protein thiol content at 75 uM treated for 1 hr in presence of BSO by CMF diacetate probe based flow cytometry relative to control; type: functional; design: scale not given: the % may be the effect or the level left; summary of the method: as §1
# [20] = Thermodynamic aqueous solubility of compound at 25 degreeC measured after 24 hrs by HPLC analysis; type: physicochemical; details: buffer, read-out: Therm_solubility
# Summary of the method: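 Excess compound was suspended in water (pH 5.5), sonicated 10 min, equilibrated overnight at room temperature, and centrifuged. Supernatant was diluted and quantified by HPLC (UV 254 nm) against a five-point standard curve (10–500 µM).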
# [21] = biological target: Trypanothione reductase (Leishmania infantum) (UniProt A4HSF7); experiment: Mixed non-competitive inhibition of Leishmania infantum TryR using TS2 as substrate assessed as increase in apparent inhibition constant of high affinity EI complex by plot analysis; summary of the method: as §2
# Trypanothione reductase (Leishmania infantum), sequence (A4HSF7 as listed by the source): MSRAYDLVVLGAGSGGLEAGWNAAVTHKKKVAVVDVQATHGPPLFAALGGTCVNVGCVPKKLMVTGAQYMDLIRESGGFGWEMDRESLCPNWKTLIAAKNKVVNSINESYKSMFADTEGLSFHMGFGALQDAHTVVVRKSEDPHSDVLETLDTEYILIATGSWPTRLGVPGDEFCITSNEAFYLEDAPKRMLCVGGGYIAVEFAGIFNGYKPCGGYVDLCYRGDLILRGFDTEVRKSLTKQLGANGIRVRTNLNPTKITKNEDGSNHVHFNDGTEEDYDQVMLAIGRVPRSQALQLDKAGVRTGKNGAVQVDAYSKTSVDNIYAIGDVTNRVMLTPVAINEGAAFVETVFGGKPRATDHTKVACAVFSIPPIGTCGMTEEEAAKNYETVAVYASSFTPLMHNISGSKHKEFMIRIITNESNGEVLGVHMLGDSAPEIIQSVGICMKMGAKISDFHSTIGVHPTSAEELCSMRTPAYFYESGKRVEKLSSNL
# T1 sequence (A4HSF7 whole entry): as the sequence (A4HSF7 as listed by the source) above
# Trypanothione reductase (Trypanosoma cruzi, UniProt P28593), sequence (P28593 whole entry): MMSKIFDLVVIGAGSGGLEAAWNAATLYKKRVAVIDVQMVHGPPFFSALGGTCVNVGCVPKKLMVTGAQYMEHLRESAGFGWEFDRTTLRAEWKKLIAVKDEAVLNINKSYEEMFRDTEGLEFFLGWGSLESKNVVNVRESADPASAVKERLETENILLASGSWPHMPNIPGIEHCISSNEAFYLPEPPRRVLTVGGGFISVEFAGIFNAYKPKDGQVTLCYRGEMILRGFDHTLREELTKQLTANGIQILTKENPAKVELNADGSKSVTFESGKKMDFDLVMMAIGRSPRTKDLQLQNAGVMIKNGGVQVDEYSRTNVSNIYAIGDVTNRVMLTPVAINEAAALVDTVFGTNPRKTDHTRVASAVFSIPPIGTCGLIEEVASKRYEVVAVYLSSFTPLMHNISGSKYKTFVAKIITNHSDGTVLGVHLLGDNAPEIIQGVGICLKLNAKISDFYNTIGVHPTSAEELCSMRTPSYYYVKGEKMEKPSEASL
# Trypanothione reductase (Trypanosoma congolense, UniProt P13110), sequence (P13110 whole entry): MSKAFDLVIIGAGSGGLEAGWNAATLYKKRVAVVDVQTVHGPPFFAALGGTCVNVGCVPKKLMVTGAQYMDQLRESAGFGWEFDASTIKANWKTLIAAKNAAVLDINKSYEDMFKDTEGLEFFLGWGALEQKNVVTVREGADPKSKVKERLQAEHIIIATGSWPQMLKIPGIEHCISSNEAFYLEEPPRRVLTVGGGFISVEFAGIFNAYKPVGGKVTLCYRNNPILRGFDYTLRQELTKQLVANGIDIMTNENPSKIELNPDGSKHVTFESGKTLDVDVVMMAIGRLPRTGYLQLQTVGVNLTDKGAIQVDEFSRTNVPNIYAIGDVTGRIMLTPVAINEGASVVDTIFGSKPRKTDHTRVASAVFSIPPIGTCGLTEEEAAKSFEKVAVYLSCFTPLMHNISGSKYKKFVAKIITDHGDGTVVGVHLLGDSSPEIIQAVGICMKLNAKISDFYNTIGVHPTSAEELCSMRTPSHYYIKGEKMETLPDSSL
# Trypanothione reductase (Trypanosoma brucei brucei, UniProt P39051), sequence (P39051 whole entry): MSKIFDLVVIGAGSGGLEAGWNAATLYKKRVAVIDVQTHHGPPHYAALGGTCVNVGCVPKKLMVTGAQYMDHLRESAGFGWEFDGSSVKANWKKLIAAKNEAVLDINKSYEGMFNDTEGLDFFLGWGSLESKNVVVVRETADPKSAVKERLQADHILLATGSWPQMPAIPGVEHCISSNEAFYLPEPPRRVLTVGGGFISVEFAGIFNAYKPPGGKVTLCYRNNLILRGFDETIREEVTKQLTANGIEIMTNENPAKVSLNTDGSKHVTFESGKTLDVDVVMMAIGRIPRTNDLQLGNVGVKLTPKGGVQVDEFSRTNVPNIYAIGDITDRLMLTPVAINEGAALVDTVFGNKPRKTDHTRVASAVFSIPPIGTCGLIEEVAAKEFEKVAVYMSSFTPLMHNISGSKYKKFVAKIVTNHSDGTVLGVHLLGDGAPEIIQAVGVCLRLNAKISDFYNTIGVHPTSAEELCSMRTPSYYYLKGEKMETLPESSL
compound,measurement,setting,value
C[n+]1nn(-c2ccc(-c3nc(CCc4ccc(-c5ccccc5)cc4)cs3)c(OCCN3CCNC3=O)c2)cc1CCCCN.O=C(O)C(F)(F)F.O=S(=O)([O-])C(F)(F)F,Activity,Leishmania infantum [1],15%
same,selectivity ratio,[2],> 6.5
same,IC50,Trypanothione reductase [3],5.2 µM
same,Ki,Trypanothione reductase [4],0.2 µM
same,CC50 at 24 h,[5],> 75 µM
same,IC50,Trypanothione reductase [6],9.2 µM
same,Activity,Leishmania infantum [7],20%
same,Ki,Trypanothione reductase [8],1.2 µM
same,inhibition,[9],Active
same,EC50,Leishmania infantum [10],11.6 µM
same,IC50,Trypanothione reductase [11],4.9 µM
same,IC50,Trypanothione reductase [12],3.6 µM
same,inhibition,[13],Active
same,CC50 at 72 h,[14],> 75 µM
same,EC50,Leishmania infantum [15],8.7 µM
same,IC50,Trypanothione reductase [16],10.3 µM
same,selectivity ratio,[17],> 8.6
same,inhibition,[18],Active
same,Activity,Leishmania infantum [19],50%
same,solubility thermodynamic at 24 h,[20],12.4 mg/mL
same,inhibition,[21],Active

# From ChEMBL document CHEMBL5247635 (Eur J Med Chem, 2022)
